Test results reported in the array DNA melting data of Ke et al. (doi:10.1101/2024.01.08.574731).

What was measured:
[1] = folding enthalpy; higher = less favourable; fluorescence melt of hairpins on a sequencing array, two-state fit; details: sodium 0.088 M
In short: (§1)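 Folding enthalpy and melting temperature were estimated with bootstrapped two-state fits and combined across four replicates by inverse-variance weighting, with fitted temperatures raised by 9.35 °C to match UV melts. The data were Cy3 fluorescence of library hairpins, with annealed Cy3 and quencher oligos, on a sequenced MiSeq flow cell in 50 mM Na-HEPES pH 8.0, 25 mM NaCl, imaged in 2.5 °C steps up to 60 °C and normalised to pre-quench Cy3 and control constructs.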

[2] = melting temperature; fluorescence melt of hairpins on a sequencing array, two-state fit, raised by 9.35 °C to match UV melts; details: sodium 0.088 M
In short: as §1

Row | Sequence | folding enthalpy [1] [kcal/mol] | Tm [2] [°C]
1 | GATCCGTTGTCGGATC ((((((....)))))) | -44.4 | 59.4
2 | GATCCGTTTACGGATC ((((((....)))))) | -39.3 | 68.1
3 | GATCCGTTTCGGATC ((((((...)))))) | -38 | 63
4 | GATCCTAAACAGGATC ((((((....)))))) | -31.5 | 49
5 | GATCCTAACAAGGATC ((((((....)))))) | -32.6 | 51.5
6 | GATCCTAACAGGATC ((((((...)))))) | -40.5 | 55.3
7 | GATCCTAACCAGGATC ((((((....)))))) | -32.3 | 52
8 | GATCCTAACTAGGATC ((((((....)))))) | -36.2 | 53.3
9 | GATCCTAATTAGGATC ((((((....)))))) | -45.2 | 52
10 | GATCCTACCTAGGATC ((((((....)))))) | -31.6 | 53
11 | GATCCTACGTAGGATC ((((((....)))))) | -40.6 | 53.3
12 | GATCCTACTAGGATC ((((((...)))))) | -36.2 | 53.6
13 | GATCCTAGAGAGGATC ((((((....)))))) | -35.4 | 48
14 | GATCCTAGCAGGATC ((((((...)))))) | -37 | 55.9
15 | GATCCTAGCCAGGATC ((((((....)))))) | -40.2 | 52.1
16 | GATCCTAGGAAGGATC ((((((....)))))) | -32.8 | 50.1
17 | GATCCTAGGCAGGATC ((((((....)))))) | -35.4 | 53.3
18 | GATCCTAGGGAGGATC ((((((....)))))) | -29.6 | 51.8
19 | GATCCTATCCAGGATC ((((((....)))))) | -33.8 | 53
20 | GATCCTATCTAGGATC ((((((....)))))) | -37.3 | 52.7
21 | GATCCTATGCAGGATC ((((((....)))))) | -35.2 | 53
22 | GATCCTATTAAGGATC ((((((....)))))) | -44.9 | 52.2
23 | GATCCTCACTAGGATC ((((((....)))))) | -35.1 | 51.7
24 | GATCCTCAGAGGATC ((((((...)))))) | -31.6 | 52.1

Row | Sequence | folding enthalpy [1] [kcal/mol] | Tm [2] [°C]
25 | GATCCTCATAGGATC ((((((...)))))) | -37.4 | 53.1
26 | GATCCTCATTAGGATC ((((((....)))))) | -33.8 | 51.1
27 | GATCCTCCAGAGGATC ((((((....)))))) | -35.5 | 55.5
28 | GATCCTCGTCAGGATC ((((((....)))))) | -25.1 | 50.8
29 | GATCCTCTCAAGGATC ((((((....)))))) | -39.9 | 53.2
30 | GATCCTCTCAGGATC ((((((...)))))) | -36.4 | 55
31 | GATCCTCTGAGGATC ((((((...)))))) | -33 | 51.9
32 | GATCCTCTGCAGGATC ((((((....)))))) | -37 | 50.7
33 | GATCCTCTTCAGGATC ((((((....)))))) | -38.2 | 51.3
34 | GATCCTGAACAGGATC ((((((....)))))) | -38.4 | 59.9
35 | GATCCTGACCAGGATC ((((((....)))))) | -45.1 | 56.5
36 | GATCCTGATAAGGATC ((((((....)))))) | -37 | 64.4
37 | GATCCTGCAAGGATC ((((((...)))))) | -39.6 | 68.5
38 | GATCCTGCACAGGATC ((((((....)))))) | -47.2 | 58.9
39 | GATCCTGCATAGGATC ((((((....)))))) | -43.4 | 60.9
40 | GATCCTGCCCAGGATC ((((((....)))))) | -49.4 | 57
41 | GATCCTGCCGAGGATC ((((((....)))))) | -32.1 | 53
42 | GATCCTGCCTAGGATC ((((((....)))))) | -43.7 | 54.7
43 | GATCCTGCGCAGGATC ((((((....)))))) | -53 | 59.3
44 | GATCCTGCTCAGGATC ((((((....)))))) | -48.1 | 55.2
45 | GATCCTGGAAACGGGATC (((((.(....).))))) | -42.8 | 50.9
46 | GATCCTGGATAGGATC ((((((....)))))) | -39 | 57.5
47 | GATCCTGGGGAGGATC ((((((....)))))) | -36.8 | 51
48 | GATCCTGTAAAGGATC ((((((....)))))) | -39.6 | 60.5

Row | Sequence | folding enthalpy [1] [kcal/mol] | Tm [2] [°C]
49 | GATCCTGTCAAGGATC ((((((....)))))) | -42.7 | 64.9
50 | GATCCTGTGCAGGATC ((((((....)))))) | -43.2 | 55
51 | GATCCTGTGGAGGATC ((((((....)))))) | -31.8 | 51.8
52 | GATCCTTAAAGGATC ((((((...)))))) | -33.7 | 51.7
53 | GATCCTTACAAGGATC ((((((....)))))) | -38.1 | 54.2
54 | GATCCTTAGGAGGATC ((((((....)))))) | -39.2 | 51
55 | GATCCTTATCAGGATC ((((((....)))))) | -33.2 | 51
56 | GATCCTTCCCAGGATC ((((((....)))))) | -36.9 | 52
57 | GATCCTTCGGAGGATC ((((((....)))))) | -38.2 | 52.3
58 | GATCCTTGCAAGGATC ((((((....)))))) | -41 | 55.4
59 | GATCCTTGCTAGGATC ((((((....)))))) | -35.7 | 53.7
60 | GATCCTTGGAAGGATC ((((((....)))))) | -32.1 | 52.2
61 | GATCCTTGTAAGGATC ((((((....)))))) | -42.3 | 55.6
62 | GATCCTTTCCAGGATC ((((((....)))))) | -46.1 | 51.7
63 | GATCCTTTCGAGGATC ((((((....)))))) | -38.7 | 53.8
64 | GATCCTTTGCAGGATC ((((((....)))))) | -30.6 | 52
65 | GATCGAAAACTCGATC ((((((....)))))) | -30.3 | 47.2
66 | GATCGAAAATTCGATC ((((((....)))))) | -33.9 | 50
67 | GATCGAAACTCGATC ((((((...)))))) | -30.4 | 50.2
68 | GATCGAAACTTCGATC ((((((....)))))) | -33.9 | 53.5
69 | GATCGAAATTTCGATC ((((((....)))))) | -41.2 | 53.7
70 | GATCGAACCATCGATC ((((((....)))))) | -41.6 | 50.4
71 | GATCGAACCGTCGATC ((((((....)))))) | -37 | 49.5
72 | GATCGAACTATCGATC ((((((....)))))) | -43.8 | 50.3

Row | Sequence | folding enthalpy [1] [kcal/mol] | Tm [2] [°C]
73 | GATCGAACTCTCGATC ((((((....)))))) | -35.6 | 49.7
74 | GATCGAAGCATCGATC ((((((....)))))) | -35.8 | 51.2
75 | GATCGAATAGTCGATC ((((((....)))))) | -34.8 | 48.8
76 | GATCGAATCCTCGATC ((((((....)))))) | -41.1 | 50.6
77 | GATCGAATCTCGATC ((((((...)))))) | -38.2 | 51
78 | GATCGACAACTCGATC ((((((....)))))) | -33.8 | 48.5
79 | GATCGACAATTCGATC ((((((....)))))) | -42.5 | 49.2
80 | GATCGACACATCGATC ((((((....)))))) | -38.5 | 52.4
81 | GATCGACACCTCGATC ((((((....)))))) | -44.7 | 52.5
82 | GATCGACAGTCGATC ((((((...)))))) | -40.4 | 49.8
83 | GATCGACAGTTCGATC ((((((....)))))) | -44.4 | 49.2
84 | GATCGACCATCGATC ((((((...)))))) | -32.2 | 49.6
85 | GATCGACCATTCGATC ((((((....)))))) | -39.6 | 50.1
86 | GATCGACCCTCGATC ((((((...)))))) | -39.1 | 51.7
87 | GATCGACCCTTCGATC ((((((....)))))) | -45.1 | 53.4
88 | GATCGACGAAAGTCATC (((.(((....)))))) | -12.7 | 33.1
89 | GATCGACGACTCGATC ((((((....)))))) | -36.3 | 48.7
90 | GATCGACGCGTCGATC ((((((....)))))) | -52.3 | 68.2
91 | GATCGACGCTTCGATC ((((((....)))))) | -40.6 | 53.3
92 | GATCGACGGATCGATC ((((((....)))))) | -29 | 51.1
93 | GATCGACGGTCGATC ((((((...)))))) | -43.7 | 51.2
94 | GATCGACGTATCGATC ((((((....)))))) | -56.4 | 51.2
95 | GATCGACTAGTCGATC ((((((....)))))) | -45.6 | 63.7
96 | GATCGACTATTCGATC ((((((....)))))) | -38.4 | 50.5
